Many of the other results were omitted from the sample, so hits are more common in it than they were.
Bfl-1 A1 inh: inhibitors of the anti-apoptotic protein A1, read as caspase activation | MEF A1-2A-BIM cells, Caspase-Glo 3/7 luminescence, 3 h; percent of clofoctol response, vehicle zero | caspase activation, % (test concentration not listed) | 330,000 compounds, 0.066% hits;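 active means over half of replicate activation scores above 10%, or exactly half above 10 with the replicate mean above 10; inconclusive means replicate mean below 10 yet half the replicates above 10; inactive means over half of replicates below 10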
CHOP UPR activ: activators of apoptotic arm of unfolded protein response (CHOP); CHO-CHOP luciferase reporter, UPR activation, luminescence; percent of tunicamycin response over DMSO baseline; activation, % at 10 µM; 330,000 compounds, 0.34% hits; AID 449763;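 active means at 10 µM dose, activation of 40% or more, normalized to positive control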;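 further: 100% = tunicamycin at 10 µg/mL and 0% = DMSO alone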
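Dosing – one dose, 10 µM in 0.5% DMSO · System – CHO-CHOP cells, stable luciferase reporter of PERK-eIF2a-CHOP signalling · Input – 500 cells/well · Control set – tunicamycin 10 µg/mL final as positive, DMSO-only wells as negative · Timing – 6 h compound treatment, 37 °C · Measure – % activation vs tunicamycin · Technique – luminescence read with Steady-Glo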
CHOP inhibitor: inhibitors of CHOP induction in ER stress response | CHO-K1 CHOP-promoter luciferase, tunicamycin-induced, 15-18 h | inhibition, % at 10 µM | 220,000 compounds, 3.8% hits | AID 2732;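 active means compounds that reduced the stress-induced luciferase reporter signal by more than about 70% of percent inhibition, limit read from the data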;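 further: 0% = tunicamycin plus vehicle and 100% = wells without tunicamycin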
UPR XBP1 act: activators of adaptive arm of unfolded protein response (XBP1). CHO-XBP1 luciferase reporter, IRE1-XBP1 UPR activation, luminescence; percent of tunicamycin response, DMSO as zero. activation, % at 20 µM. 330,000 compounds, 0.33% hits. AID 463104;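 active means versus positive control, 20 µM dose yields 30% or more activation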;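 further: 100% = tunicamycin at 10 µg/mL and 0% = DMSO only wells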
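Material: CHO-XBP1 cells stably carrying IRE1-XBP1-driven luciferase reporter / Amount: 1000 cells per well / Compound: 20 µM, 1% DMSO / Times: 6 h treatment, 37 °C / Detection: luciferase luminescence / Measure: % activation of reporter signal versus tunicamycin and DMSO controls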
UPR XBP1 confirm: confirmation of adaptive unfolded protein response (XBP1) activators; shares compounds with UPR XBP1 act; CHO-XBP1 IRE1-XBP1 luciferase reporter, luminescence; activation, % at 20 µM; 1,000 compounds, 63% hits;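 active means reporter signal at least 30% of the positive control's activation in two or more of four replicate wells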;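 further: plate controls were DMSO negative control for no effect and tunicamycin 10 µg/mL positive control for full effect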
* marks the source's active call; other numbers are inactive results; ? = inconclusive; . = not tested or not shown.

SMILES | Bfl-1 A1 inh | CHOP UPR activ | CHOP inhibitor | UPR XBP1 act | UPR XBP1 confirm
Cc1cc2c(cc1C)CSC(c1ccc3ccccc3c1O)SC2 | -1 | -2 | 65 | -2 | .
CO/N=C/NC(=O)N1OC[C@@H]2COc3ccc4ccccc4c3[C@@H]21 | -1 | -1 | 0 | -1 | .
NC(=S)N/N=C/c1ccc(C23CC4CC(CC(C4)C2)C3)cc1 | 1 | 33 | . | 60* | 64*
CCCCCCCCCCOC(=O)Cn1c(COc2ccccc2C)[n+](C)c2ccccc21 | 1 | 20 | . | 60* | 72*
Cc1csc(C(=O)O)c1NC(=O)c1ccc(F)cc1 | 0 | 1 | . | -1 | .
Cc1ccc(O)c(NC(=S)NC(=O)Cc2ccc(Cl)cc2)c1 | 0 | -1 | . | 52* | 86*
COc1ccc(C(=O)Nc2ccccc2C(=O)NC(Cc2ccc(O)cc2)C(=O)NNC(=O)c2ccccc2)cc1 (configuration not stated) | 0 | 2 | -19 | -1 | .
O=C(NCCC1=CCCCC1)C(=O)NCC(c1ccco1)N1CCN(c2ccc(F)cc2)CC1 (configuration not stated) | 0 | 2 | 88* | 31* | 56*
Cc1cc(NC(=O)CSc2nc3sc(C)c(C)c3c(=O)n2C2CCCC2)no1 | 2 | 4 | 87* | 58* | 54*
COc1ccc(/C=C2\SC(=S)N(CCCC(=O)Nc3cc(C)on3)C2=O)cc1OC | -1 | 1 | . | 42* | 2
COc1ccc(C(O)c2nc3ccccc3n2C)cc1OC (configuration not stated) | -1 | 0 | . | -3 | .
O=C(c1ccc(Cl)cc1)N1CCN(c2ccc([N+](=O)[O-])c(NCc3cccnc3)c2)CC1 | 0 | -1 | . | -2 | .
CCCn1cnc2scc(-c3ccc(C)cc3)c2c1=O | -1 | 0 | 15 | 1 | .
COc1ccc(-c2cc(-c3ccc(OC)cc3)nc(-c3ccc4c(c3)NC(=O)CO4)c2)cc1 | 0 | 1 | 12 | 38* | 15
CCOC(=O)c1oc2ccccc2c1COC(=O)CNC(=O)c1ccco1 | 0 | 3 | . | 1 | .
C=C(C)c1cccc(C(C)(C)NC(=O)N(C)C2CCN(C)CC2)c1 | . | 1 | 6 | -1 | .
O=C(c1ccc2c(c1)[nH]c(=S)n1c3ccccc3nc21)N1CCN(c2cccc(Cl)c2)CC1 | 1 | 1 | 51 | 33* | 54*
Cc1ccc(C(C(=O)NCc2ccco2)N(C(=O)CNC(=O)c2cccs2)c2c(C)cc(C)cc2C)cc1 (configuration not stated) | 0 | 25 | 74* | 36* | 32*
Cc1c(C(=O)Nc2ccc(C(F)(F)F)cc2)sc2ncn(CC(=O)N3CCN(c4ccccn4)CC3)c(=O)c12 | 1 | 1 | . | -5 | .
COC(=O)c1c(C)[nH]c(O)c1C=Nc1ccc(Oc2ccccc2)cc1 | -3 | 3 | 45 | 3 | .
Nc1nc(N2CCN(C(=O)c3ccco3)CC2)nc2ccc(Br)cc12 | -5 | 6 | 18 | 10 | .
CC1CCC(NC(=O)CN2CCN(S(=O)(=O)c3cccs3)CC2)CC1 (configuration not stated) | -1 | 0 | . | 0 | .
O=C(NC(=S)Nc1cc(-c2nc3ccccc3[nH]2)ccc1Cl)c1ccc2c(c1)OCO2 | -4 | 19 | 94* | 96* | 164*
CCOC(=O)c1cc2c(ccn2-c2ccc(F)cc2)n1CC(=O)N1CCN(C(=O)c2ccco2)CC1 | 0 | 0 | -62 | 45* | 11
Oc1ccc2ccccc2c1Br | 0 | 1 | 26 | -6 | .
SMILES | Bfl-1 A1 inh | CHOP UPR activ | CHOP inhibitor | UPR XBP1 act | UPR XBP1 confirm
Cc1ccccc1SCC(=O)Nc1cc(S(=O)(=O)N2CCOCC2)ccc1N1CCOCC1 | -1 | 0 | 24 | 1 | .
O=C(Nc1ccccc1)c1sc(Cl)nc1-c1ccccc1 | 0 | 2 | 9 | 2 | .
Cc1ccccc1NC(=O)CN1C(=O)NC2(CCc3ccccc32)C1=O (configuration not stated) | 1 | -1 | . | -1 | .
Cc1cccc(N(C(=O)C(F)(F)F)C(C(=O)NC2CCCCC2)c2cccs2)c1 (configuration not stated) | 0 | -1 | 39 | 2 | .
O=C(Nc1nc(-c2cccnc2)cs1)c1cccc([N+](=O)[O-])c1 | 0 | 7 | 88* | 31* | 11
CCOC(=O)C1CCCN(S(=O)(=O)c2cc3c(cc2Cl)NC(=O)CO3)C1 (configuration not stated) | 1 | -2 | . | -4 | .
CCc1ccccc1NC(=O)C(CC)Sc1nc2cc3c(cc2c(=O)n1Cc1ccco1)OCO3 (configuration not stated) | ? | 5 | 28 | 95* | 193*
COc1ccc(Cl)cc1Nc1nc2ccc(C)cc2n2cnnc12 | 0 | 21 | . | 54* | 11
COC(=O)c1ccccc1NC(=O)c1ccc(-c2cccc(Cl)c2)o1 | 0 | 14 | 67 | 52* | 15
CCN(CC)c1ccc(-c2nn3c(-c4ccccc4OC)nnc3s2)cc1 | 2 | 2 | . | 30* | 32*
CCC[C@@H](CNC)NC[C@H](Cc1ccccc1)NCCCCc1ccccc1 | 0 | 10 | . | 46* | 25
COC(=O)c1[nH]c2cc(OC)c(OC)cc2c1/C=N/Nc1ccccc1 | 0 | 9 | . | 36* | 12
COc1ccc(Nc2ncnc3sc(C)cc23)c(OC)c1 | -2 | 5 | . | 30* | 1
O=C(Nc1ccc2oc(-c3ccccc3Cl)nc2c1)c1cncc(Br)c1 | ? | 4 | 71* | 32* | 80*
CCOc1ccc(-n2c(SCC(=O)Nc3nccs3)nc3c(c2=O)SCC3)cc1 | 0 | 12 | 7 | 75* | 9
CCCCNC(=S)NNC(=O)c1ccco1 | 0 | 1 | 2 | -1 | .
COc1ccc(C(=O)Nc2ccc(Cl)cc2C(=O)NCc2ccco2)cc1 | 1 | 0 | 7 | 2 | .
Clc1ccc(C2=Nn3c(nnc3-c3cc(-c4ccccc4)n[nH]3)SC2)cc1 | -2 | 14 | -27 | 66* | 51*
CCOC(=O)c1cccc(NC(=O)CNC(=O)C2CCCCC2)c1 | 0 | -1 | 9 | -2 | .
Cc1ccccc1-c1nc2cc(Cl)ccc2c(=O)o1 | 1 | 0 | . | 49* | 16
O=C(Nc1cccc(-c2cnc3ccccc3n2)c1)c1cccc(NC(=O)c2ccco2)c1 | . | 22 | 29 | 36* | 28
CCOc1ccc(N(C(=O)c2snc(C(N)=O)c2N)C(C(=O)NCC2CCCO2)c2ccco2)cc1 (configuration not stated) | -1 | 0 | . | 0 | .
C=CCNC(=O)c1cnc(-c2ccccc2)nc1-c1ccccc1 | 0 | -1 | . | 1 | .

Source: PubChem BioAssay (several laboratories)
